Reference: ChEMBL document CHEMBL3259696, “Berberine and its metabolites: relationship between physicochemical properties and plasma levels after administration to human subjects” (J Nat Prod, 2014)
The source made the active and inactive calls. No cut-off for these calls is given here.

What was measured:
[1] = 1-Octanol-water distribution coefficient, log D of the compound at pH 4.5 after 1 week by HPLC-ESIMS/MS analysis; format: physicochemical
How it was run: (§1)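 Shake-flask partition: analytes started at 0.1 mM in 0.1 M Na phosphate buffer (pH range 4.5 to 9). Buffer solution mixed 1:1 with buffer-presaturated 1-octanol and equilibrated 1 week under continuous stirring at 25 °C. After centrifugation the phases were separated, and the aqueous phase was diluted in mobile phase and quantified by HPLC-ESIMS/MS. LogD calculated from the aqueous-phase concentration.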

[2] = Solubility of the compound in sodium phosphate buffer at pH 6 at 25 degC after 1 week by HPLC-ESIMS/MS analysis; format: physicochemical
How it was run: (§2)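 Solubility samples in sodium phosphate buffer at each pH were stirred continuously for 1 week at 25 °C. Solutions were passed through 0.45 μm regenerated-cellulose filters, diluted in mobile phase and quantified by HPLC-ESIMS/MS.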

[3] = system: Plasma; assay: Cmax in human plasma assessed as berberrubine at 500 mg, po after 4 hrs by HPLC-ESIMS/MS analysis; format: ADME, organism-based; parameters: dose 500 mg, route oral; settings: in vivo
[4] = system: Homo sapiens; assay: Cmax at steady state in hypercholesterolemic patient assessed as berberrubine at 15 mg/kg/day administered for 3 months by HPLC-ESIMS/MS analysis; format: ADME, organism-based; parameters: dose 15 mg/kg/day; settings: in vivo
[5] = system: Homo sapiens; assay: Hypolipidemic activity in hypercholesterolemic patient assessed as reduction of LDL cholesterol level at 15 mg/kg/day administered for 3 months measured every month during compound treatment; format: functional, organism-based
[6] = 1-Octanol-water distribution coefficient, log D of the compound at pH 7 after 1 week by HPLC-ESIMS/MS analysis; format: physicochemical; how it was run: as §1
[7] = system: Homo sapiens; assay: Tmax in human assessed as jatrorrhizine at 500 mg, po by HPLC-ESIMS/MS analysis; format: ADME, organism-based; settings: in vivo
[8] = Solubility of the compound in sodium phosphate buffer at pH 8.6 at 25 degC after 1 week by HPLC-ESIMS/MS analysis; format: physicochemical; how it was run: as §2
[9] = Cmax in human plasma at 500 mg, po by HPLC-ESIMS/MS analysis; format: ADME, organism-based; parameters: dose 500 mg, route oral
[10] = system: Plasma; assay: Plasma concentration in human assessed as berberrubine at 500 mg, po after 24 hrs by HPLC-ESIMS/MS analysis; format: ADME, organism-based; settings: in vivo
[11] = system: Homo sapiens; assay: Hypolipidemic activity in hypercholesterolemic patient assessed as reduction of total cholesterol level at 15 mg/kg/day administered for 3 months measured every month during compound treatment; format: functional, organism-based
[12] = system: Homo sapiens; assay: Effect on total triglyceride level in hypercholesterolemic patient at 15 mg/kg/day administered for 3 months measured every month during compound treatment; format: functional, organism-based
[13] = system: Plasma; assay: Cmax in human plasma assessed as demethyleneberberin at 500 mg, po by HPLC-ESIMS/MS analysis; format: ADME, organism-based; parameters: dose 500 mg, route oral; settings: in vivo
[14] = system: Plasma; assay: Cmax in human plasma assessed as jatrorrhizine at 500 mg, po by HPLC-ESIMS/MS analysis; format: ADME, organism-based; parameters: dose 500 mg, route oral; settings: in vivo
[15] = Tmax in human at 500 mg, po by HPLC-ESIMS/MS analysis; format: ADME, organism-based; settings: in vivo
[16] = 1-Octanol-water partition coefficient, log P of the compound at pH 7 after 1 week by HPLC-ESIMS/MS analysis; format: physicochemical; how it was run: as §1
[17] = target: Albumin (Bos taurus, UniProt P02769); assay: Binding affinity to bovine serum albumin by fluorescence quenching assay; format: ADME; settings: cattle, isolated protein
Sequence of Albumin (P02769 whole entry): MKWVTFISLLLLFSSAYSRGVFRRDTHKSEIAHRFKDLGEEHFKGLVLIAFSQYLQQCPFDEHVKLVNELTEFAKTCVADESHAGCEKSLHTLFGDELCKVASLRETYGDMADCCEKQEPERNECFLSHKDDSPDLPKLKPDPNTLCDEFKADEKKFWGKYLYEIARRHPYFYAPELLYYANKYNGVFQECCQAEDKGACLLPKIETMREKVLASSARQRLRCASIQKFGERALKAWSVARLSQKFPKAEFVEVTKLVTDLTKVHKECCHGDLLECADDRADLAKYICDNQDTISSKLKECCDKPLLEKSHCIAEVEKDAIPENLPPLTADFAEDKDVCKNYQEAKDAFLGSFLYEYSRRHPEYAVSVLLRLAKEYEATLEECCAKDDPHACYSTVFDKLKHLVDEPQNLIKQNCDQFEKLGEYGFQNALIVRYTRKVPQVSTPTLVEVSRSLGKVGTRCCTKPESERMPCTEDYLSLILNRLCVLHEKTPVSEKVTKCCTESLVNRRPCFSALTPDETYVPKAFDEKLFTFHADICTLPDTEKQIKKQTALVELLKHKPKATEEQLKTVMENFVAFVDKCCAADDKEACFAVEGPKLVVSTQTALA
How it was run: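 BSA at 1.0 × 10−5 mol L−1 in Tris-HCl buffer (0.05 M Tris, 0.15 M NaCl, pH 7.4), titrated with quencher from 0 to 2.4 × 10−5 mol L−1 in 0.2 × 10−5 steps at room temperature. Tryptophan emission recorded at 300–500 nm (excitation 295 nm; maximum at 340 nm). Binding constant KB obtained from a modified Stern–Volmer plot, assuming static quenching.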

[18] = Dissociation constant, acidic pKa of the compound; format: physicochemical
[19] = system: Homo sapiens; assay: Tmax in human assessed as demethyleneberberin at 500 mg, po by HPLC-ESIMS/MS analysis; format: ADME, organism-based; settings: in vivo
[20] = Cmax at steady state in hypercholesterolemic patient at 15 mg/kg administered for 3 months by HPLC-ESIMS/MS analysis; format: ADME, organism-based; parameters: dose 15 mg/kg; settings: human, in vivo
[21] = system: Homo sapiens; assay: Cmax at steady state in hypercholesterolemic patient assessed as demethyleneberberin at 15 mg/kg/day administered for 3 months by HPLC-ESIMS/MS analysis; format: ADME, organism-based; parameters: dose 15 mg/kg/day; settings: in vivo
[22] = 1-Octanol-water partition coefficient, log P of the compound at pH 4.5 after 1 week by HPLC-ESIMS/MS analysis; format: physicochemical; how it was run: as §1
[23] = 1-Octanol-water partition coefficient, log P of the compound at pH 8.6 after 1 week by HPLC-ESIMS/MS analysis; format: physicochemical; how it was run: as §1
[24] = Solubility of the compound in sodium phosphate buffer at pH 7 at 25 degC after 1 week by HPLC-ESIMS/MS analysis; format: physicochemical; how it was run: as §2
[25] = system: Homo sapiens; assay: Cmax at steady state in hypercholesterolemic patient assessed as jatrorrhizine at 15 mg/kg/day administered for 3 months by HPLC-ESIMS/MS analysis; format: ADME, organism-based; parameters: dose 15 mg/kg/day; settings: in vivo
[26] = 1-Octanol-water distribution coefficient, log D of the compound at pH 8.6 after 1 week by HPLC-ESIMS/MS analysis; format: physicochemical; how it was run: as §1
[27] = Solubility of the compound in sodium phosphate buffer at pH 4.5 at 25 degC after 1 week by HPLC-ESIMS/MS analysis; format: physicochemical; how it was run: as §2
[28] = 1-Octanol-water distribution coefficient, log D of the compound at pH 6 after 1 week by HPLC-ESIMS/MS analysis; format: physicochemical; how it was run: as §1
[29] = system: Homo sapiens; assay: Effect on HDL cholesterol level in hypercholesterolemic patient at 15 mg/kg/day administered for 3 months measured every month during compound treatment; format: functional, organism-based
[30] = 1-Octanol-water partition coefficient, log P of the compound at pH 6 after 1 week by HPLC-ESIMS/MS analysis; format: physicochemical; how it was run: as §1
[31] = Dissociation constant, basic pKa of the compound; format: physicochemical
[32] = Dissociation constant, pKa of the compound; format: physicochemical
How it was run: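 pKa values predicted in silico for the ionizable groups of the parent and its metabolites, then compared with experimentally obtained values from earlier reports.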

Row | Compound | logD at 168 h [1] | solubility at 168 h [2] | logD at 168 h [6] | solubility at 168 h [8] | logD at 168 h [16] | Kb [17] | logD at 168 h [22] | logD at 168 h [23] | solubility at 168 h [24] | logD at 168 h [26] | solubility at 168 h [27] | logD at 168 h [28] | logD at 168 h [30] | pKa [32] | further results
1 | COc1ccc2cc3[n+](cc2c1OC)CCc1cc2c(cc1-3)OCO2.[Cl-] [BERBERINE CHLORIDE] | -1.2 | 7.6 mM | -1.2 | 9.6 mM | -1.2 | 3.37 ×10³ L/mol | -1.2 | -1.2 | 9 mM | -1.2 | 8.2 mM | -1.2 | -1.2 | – | Cmax [3]: 1.4 nM; Cmax [4]: 6.7 nM; Activity [5]: Active; Tmax [7]: 2 h; Cmax [9]: 0.07 nM; concentration [10]: 0.15 nM; Activity [11]: Active; Activity [12]: inactive; Cmax [13]: 0.14 nM; Cmax [14]: 0.13 nM; Tmax [15]: 1 h; pKa [18]: 2.47; Tmax [19]: 1 h; Cmax at 3 months [20]: 4 nM; Cmax [21]: 1.7 nM; Cmax [25]: 5.6 nM; Activity [29]: inactive; pKa [31]: 15.7
2 | COc1ccc2cc3[n+](cc2c1OC)CCc1cc(O)c(O)cc1-3.[Cl-] | -1.1 | 0.2 mM | -1.1 | 6.5 mM | -1.1 | 1.98 ×10³ L/mol | -1.1 | -0.5 | 3.7 mM | -0.3 | 0.2 mM | -1.1 | -1.1 | 9.4 | –
3 | COc1ccc2cc3[n+](cc2c1O)CCc1cc2c(cc1-3)OCO2.[Cl-] [BERBERRUBINE CHLORIDE] | 0.01 | 2 mM | 2.5 | 0.5 mM | 1.1 | 1.51 ×10³ L/mol | -0.02 | 1.6 | 1 mM | 4.6 | 4.2 mM | 1.4 | 0.9 | 5 | –
4 | COc1cc2c(cc1O)CC[n+]1cc3c(OC)c(OC)ccc3cc1-2.[Cl-] [JATRORRHIZINE CHLORIDE] | -1.5 | 1.3 mM | -1.2 | 12.2 mM | -1.2 | 1.73 ×10³ L/mol | -1.5 | 0.1 | 12.4 mM | 0.6 | 1.5 mM | -1.5 | -1.5 | 9.6 | –
5 | COc1ccc2cc3n(cc-2c1=O)CCc1cc2c(cc1-3)OCO2 | 0.7 | – | 2.9 | – | 1.5 | – | 0.6 | 1.6 | – | 4.6 | – | 1.8 | 1.3 | – | –
